Where “and” joins values, the source holds several entries; their conditions need not be identical. Equal values may be shown once.
What was measured:
[1] = Incubation of 14C‐3‐NOP in liver fractions; format: in vitro ADME, humans; conditions: human, liver S9 and liver cytosol
Method in brief: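 14C-labelled test compound was incubated with or without NAD+ in liver S9, cytosol and microsomes from Sprague–Dawley rat, Wistar Han rat, Beagle dog and human. Aliquots were taken at several time points and the proteins precipitated. Supernatants were analysed by liquid scintillation counting and radio-HPLC, and half-life was derived from the time course.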

[2] = First in vivo toxicokinetic study; set-up: species or system male Wistar rats
Method in brief: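 Male Wistar rats received a single oral dose of 500 mg/kg bw 14C-labelled test compound under OECD TG 417 and were killed 48 h post-dose. Total radioactivity was measured in plasma, excreta and selected organs and tissues. Tissue levels were expressed as μg test-compound-eq/g and recovery as % of applied dose.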

[3] = ADME of 14C‐3‐NOP following single or multiple oral administration; format: in vivo, rat; conditions: for Radioactivity in plasma 48 h after the last dose: 50 mg/kg bw for five days
[4] = ADME in a lactating goat; format: in vivo
[5] = tested on: Chinese hamster V79 cells; test: In vitro micronucleus assay; format: cell-based
Method in brief: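 OECD TG 487 study, non-GLP, in Chinese hamster V79 cells. Concentrations were set from a dose-range finding test. Without S9-mix, cells had continuous 24 h treatment up to 1,243 μg/mL. With S9-mix, cells had short 4 h treatment plus 20 h recovery up to 310 μg/mL. Micronuclei were scored against the historical vehicle control range.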

[6] = tested on: Syrian hamster embryo cells; test: Cell transformation assay; format: cell-based; conditions: 500 to 2,500 μg/mL, 7 days
Method in brief: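 GLP in vitro transformation assay in Syrian hamster embryo cells, following the OECD draft proposal (2012). The test compound was given as a continuous 7-day treatment at six concentrations from 500 to 2,500 μg/mL, chosen from a dose-range finding test. The frequency of morphologically transformed colonies was scored against positive and vehicle controls.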

[7] = tested on: bone marrow cells of NMRI BR mice; test: In vivo micronucleus test, intraperitoneal
Method in brief: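 A preliminary intraperitoneal toxicity study in NMRI BR mice set the top dose for the OECD TG 474 bone marrow micronucleus test. In the main test, mice were dosed ip at 250, 500 and 1,000 mg/kg bw and sampled at 24 h; top-dose and control groups were also sampled at 48 h. 2,000 PCEs were scored per animal.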

[8] = tested on: bone marrow cells of Wistar WI (Han) rats; test: In vivo micronucleus test, oral gavage
[9] = tested on: Wistar rats; test: 2‐year carcinogenicity study; format: in vivo
[10] = tested on: Wistar rats; test: Prenatal developmental toxicity study; conditions: rat, in vivo
[11] = tested on: New Zealand White rabbits; test: Prenatal developmental toxicity study; conditions: rabbit, in vivo
[12] = Skin corrosion study
[13] = tested on: ruminal microorganisms; test: In vitro ruminal fermentation; conditions: 3‐NOP added to the feed at different concentrations, three studies
Method in brief: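 Rumen fermentation was simulated in a chemostat (RUSITEC) as continuous culture of ruminal microorganisms. Each of three studies included a control without additive and one or more groups with test compound added to the feed at differing concentrations.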

[14] = single 50 mg/kg bw, males, 48 h
[15] = trial iii, 500 mg/kg bw, 1 h, females
[16] = trial iii, 500 mg/kg bw, 1 h, males
[17] = trial iv, 5 x 50 mg/kg bw, 48 h after last administration, females
[18] = trial iv, 5 x 50 mg/kg bw, 48 h after last dose, males

O=[N+]([O-])OCCCO [3‐NOP, propan‐1,3‐diol‐mononitrate]
half-life [1]: ~42 min | Mean overall recovery of the radioactivity applied ([2]; 48 h): 28% | Radioactivity recovered from tissues, organs and carcass ([2]; 48 h): 5.5 % of the dose | Radioactivity remaining in gastrointestinal content ([2]; 48 h): 0.2 % of the dose | Radioactivity concentration in adrenal glands ([2]; 48 h after 500 mg/kg bw): 113.9 μg 3‐NOP‐eq/g | Radioactivity concentration in brain ([2]; 48 h after 500 mg/kg bw): 31.2 μg NOP‐eq/g | Radioactivity concentration in fat ([2]; 48 h after 500 mg/kg bw): 23.5 μg NOP‐eq/g | Radioactivity concentration in kidney ([2]; 48 h after 500 mg/kg bw): 71.6 μg 3‐NOP‐eq/g | Radioactivity concentration in liver ([2]; 48 h after 500 mg/kg bw): 139.6 μg 3‐NOP‐eq/g | Radioactivity concentration in muscle ([2]; 48 h after 500 mg/kg bw): 27.1 μg NOP‐eq/g | Radioactivity recovered in total excreta ([2]; at 48 h): 20 % of the dose | Radioactivity recovered in urine ([2]; first 24 h): 17.6 % of the dose | Radioactivity recovered in urine ([2]; interval 24‐48 h): 0.3 % of the dose | Cmax radioactivity in plasma ([2]; single oral 500 mg/kg bw): about 600 μg 3‐NOP‐eq/g | Radioactivity in plasma after 48 h ([2]; single oral 500 mg/kg bw): 27 μg 3‐NOP‐eq/g | Time of Cmax radioactivity in plasma ([2]; single oral 500 mg/kg bw): 1 h | Radioactivity excreted in faeces ([2]; within 48 h): 2.3 % of the dose | Parent compound in the stomach and caecum ([3]; 500 mg/kg, 1 h, females): 70 % of administered dose | Parent compound in the stomach and caecum ([3]; 500 mg/kg, 1 h, males): 83 % of administered dose | Parent compound in the liver ([3]; 500 mg/kg, 1 h, two values given, sexes not named): 3.5 % of TRR | Total mean recovery of administered radioactivity ([3]; single 50 mg/kg bw, females): 91.1% | Urinary excretion, mean ([3]; single 50 mg/kg bw, females): 4.8% | Mean radioactivity in plasma 48 h after dosing ([3]; single 50 mg/kg bw, females, 50 mg/kg): 4.2 μg 3‐NOP‐eq/mL and 4.22 μg 3‐NOP‐eq/mL | Total mean recovery of administered radioactivity ([3]; single 50 mg/kg bw, males): 95.9% | Urinary excretion, mean ([3]; single 50 mg/kg bw, males): 6.3% | Administered radioactivity recovered in expired air ([3]; single 50 mg/kg bw, males and females): about 80% | Mean concentration of TR in adrenals [3, 14]: 19.5 μg 3‐NOP‐eq/g | Mean concentration of TR in bone marrow [3, 14]: 14.3 μg 3‐NOP‐eq/g | Mean concentration of TR in kidneys [3, 14]: 10.9 μg 3‐NOP‐eq/g | Mean concentration of TR in liver [3, 14]: 12.6 μg 3‐NOP‐eq/g | Mean radioactivity in plasma 48 h after dosing ([3]; single 50 mg/kg bw, males, 50 mg/kg): 7.0 μg 3‐NOP‐eq/mL and 7.03 μg 3‐NOP‐eq/mL | Administered radioactivity recovered in expired air ([3]; single 500 mg/kg bw, females): 61.7% | Total mean recovery of administered radioactivity ([3]; single 500 mg/kg bw, females): 85.3% | Urinary excretion, mean ([3]; single 500 mg/kg bw, females): 13.1% | Mean radioactivity in plasma 48 h after dosing ([3]; single 500 mg/kg bw, females, 500 mg/kg): 34.5 μg 3‐NOP‐eq/mL and 34.47 μg 3‐NOP‐eq/mL | Administered radioactivity recovered in expired air ([3]; single 500 mg/kg bw, males): 73.5% | Total mean recovery of administered radioactivity ([3]; single 500 mg/kg bw, males): 93.2% | Urinary excretion, mean ([3]; single 500 mg/kg bw, males): 11.3% | Mean radioactivity in plasma 48 h after dosing ([3]; single 500 mg/kg bw, males, 500 mg/kg): 51.9 μg 3‐NOP‐eq/mL and 51.92 μg 3‐NOP‐eq/mL | Mean concentration of TR in plasma ([3]; trial iii, 500 mg/kg bw, 15 min, females): 477 μg 3‐NOP‐eq/mL | Mean concentration of TR in plasma ([3]; trial iii, 500 mg/kg bw, 15 min, males): 396 μg 3‐NOP‐eq/mL | Mean concentration of TR in plasma ([3]; trial iii, 500 mg/kg bw, 45 min, females): 629 μg 3‐NOP‐eq/mL | Mean concentration of TR in plasma ([3]; trial iii, 500 mg/kg bw, 45 min, males): 512 μg 3‐NOP‐eq/mL | Mean concentration of TR in plasma [3, 15]: 583 μg 3‐NOP‐eq/mL | TR in kidneys [3, 15]: 865 μg 3‐NOP‐eq/g | TR in liver [3, 15]: 622 μg 3‐NOP‐eq/g | Mean TR in kidneys [3, 16]: 636 μg 3‐NOP‐eq/g | Mean TR in liver [3, 16]: 655 μg 3‐NOP‐eq/g | Mean TR in lungs [3, 16]: 494 μg 3‐NOP‐eq/g | Mean TR in pancreas [3, 16]: 471 μg 3‐NOP‐eq/g | Mean concentration of TR in plasma [3, 16]: 467 μg 3‐NOP‐eq/mL | Time of TR max in plasma ([3]; trial iii, 500 mg/kg bw, all animals): 45 min | Radioactivity in plasma 48 h after the last dose ([3]; trial iv, females): 11.7 μg 3‐NOP‐eq/mL | Radioactivity in plasma 48 h after the last dose ([3]; trial iv, males): 14.4 μg 3‐NOP‐eq/mL | TR in adrenals [3, 17]: 57.0 μg 3‐NOP‐eq | TR in bone marrow [3, 17]: 21.3 μg 3‐NOP‐eq/g | TR in kidneys [3, 17]: 30.0 μg 3‐NOP‐eq | TR in liver [3, 17]: 32.3 μg 3‐NOP‐eq | TR in lungs [3, 17]: 20.7 μg 3‐NOP‐eq/g | TR in ovaries [3, 17]: 35.7 μg 3‐NOP‐eq | TR in pancreas [3, 17]: 21.6 μg 3‐NOP‐eq/g | TR in renal fat [3, 17]: 34.1 μg 3‐NOP‐eq | TR in spleen [3, 17]: 20.1 μg 3‐NOP‐eq/g | TR in thymus [3, 17]: 24.7 μg 3‐NOP‐eq/g | TR in adrenals [3, 18]: 51.2 μg 3‐NOP‐eq/g | TR in bone marrow [3, 18]: 34.1 μg 3‐NOP‐eq/g | TR in epididymis [3, 18]: 18.2 μg 3‐NOP‐eq/g | TR in kidneys [3, 18]: 34.8 μg 3‐NOP‐eq/g | TR in liver [3, 18]: 34.9 μg 3‐NOP‐eq/g | TR in lungs [3, 18]: 18.7 μg 3‐NOP‐eq/g | TR in pancreas [3, 18]: 20.0 μg 3‐NOP‐eq/g | TR in prostate [3, 18]: 24.6 μg 3‐NOP‐eq/g | TR in spleen [3, 18]: 22.9 μg 3‐NOP‐eq/g | TR in thymus [3, 18]: 28.5 μg 3‐NOP‐eq/g | Mean cumulative excretion via the expired air ([3]; trial iv, 48 h after the last dose): about 70 % of the total administered radioactivity | Radioactivity in carcass ([3]; trial iv, females): 3.6% | Total mean recovery of the administered radioactivity ([3]; trial iv, females): 83.1% | Radioactivity in carcass ([3]; trial iv, males): 3.5% | Total mean recovery of the administered radioactivity ([3]; trial iv, males): 86.4% | Milk radioactivity in the aqueous phase of milk ([4]; 0–8 h after the sixth day of administration): 75.2% | Radioactivity excreted via faeces ([4]; 4.34 mg/kg bw per day, 7 days): 1.9 % of total radioactivity appli | Radioactivity excreted via milk ([4]; 4.34 mg/kg bw per day, 7 days): 6.42 % of total radioactivity appli | Radioactivity excreted via urine ([4]; 4.34 mg/kg bw per day, 7 days): 3.5 % of total radioactivity appli | Radioactivity in the intestinal tract content ([4]; 4.34 mg/kg bw per day, 7 days): 1.14 % of total radioactivity appli | Radioactivity remaining in the total edible tissues ([4]; 4.34 mg/kg bw per day, 7 days): 4.98 % of total radioactivity appli | Total radioactivity excreted ([4]; 4.34 mg/kg bw per day, 7 days): 11.85% | Total recovery at sacrifice ([4]; 4.34 mg/kg bw per day, 7 days): 17.97% | Milk radioactivity in the aqueous phase of milk ([4]; 8–24 h after the sixth day of administration): 59.0% | Radioactive residues in plasma ([4]; 24 h after the first administration): 0.61 mg 3‐NOP‐eq/kg | Radioactive residues in plasma ([4]; at sacrifice): 3.72 mg 3‐NOP‐equivalents/kg | Nitrate esters in milk, not detectable (LOD) ([4]; milk collected 0–8 h post‐dose): < 0.82 mg 3‐NOP‐equivalent/kg | Nitrate esters in milk, not detectable (LOD) ([4]; milk collected 8–24 h post‐dose): < 0.43 mg 3‐NOP‐equivalent/kg | Plasma radioactivity non‐extractable in the protein precipitate ([4]; plasma collected at sacrifice): Eighty‐five | Micronucleus frequency ([5]; absence of metabolic activation, up to 1,243 μg/mL, 24 h): no increase in micronucleus frequency | Micronucleus frequency ([5]; presence of metabolic activation, up to 310 μg/mL, 4 + 20 h): statistically significant increase in micronuclei | Morphologically transformed colonies [6]: No significant increase in the frequency of morphologically transformed colonies | Frequency of micronuclei ([7]; 250, 500 and 1,000 mg/kg bw intraperitoneally): comparable between treated and negative control groups | Dose showing mortality ([7]; preliminary toxicity study, intraperitoneal): 2,000 mg/kg bw | In vivo MN test result ([8]; 375, 750 and 1,500 mg/kg bw by gavage): Equivocal results | Dose showing severe symptoms and mortality ([8]; dose‐range finding test, gavage): 2,000 mg/kg bw | NOAEL ([9]; benign gastrointestinal mesenchymal tumours in small intestines): 100 mg 3‐NOP/kg bw per day | Benign mesenchymal cell tumours (PWG) ([9]; females, 300 mg/kg bw per day): three | Maternal NOAEL [10]: 300 mg/kg bw per day | NOAEL for maternal and developmental toxicity [11]: at least 450 mg/kg bw per day | Skin corrosion potential [12]: not corrosive to skin | Methane output in vitro [13]: reduces methane output significantly

Reference: publication PMC8603004 (EFSA Journal, 2021)
